{"source": "ChEMBL document CHEMBL3997766", "about": "“Synthesis and pre-clinical studies of new amino-acid ester thiazolide prodrugs” (Eur J Med Chem, 2017)", "key": {"Rattus norvegicus [1]": {"system": "Rattus norvegicus", "assay": "Toxicity in Sprague-Dawley rat assessed as increase in total bilirubin level at 30 to 75 mg/kg administered as oral gavage qd for 28 consecutive days followed by 2 weeks recovery period measured on day 43", "assay_type": "organism-based", "settings": "in vivo, 336 h", "summary_of_the_method": "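Sub-acute study in Sprague-Dawley rats dosed orally with a suspension at 10, 30 and 75 mg/kg once daily for 28 consecutive days. Four groups of up to 30 rats each (15M/15F).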"}, "Rattus norvegicus [2]": {"system": "Rattus norvegicus", "assay": "Toxicity in Sprague-Dawley rat assessed as early death at 10 to 75 mg/kg administered as oral gavage qd for 28 consecutive days measured up to day 43", "assay_type": "organism-based", "settings": "in vivo", "summary_of_the_method": "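Sub-acute study in Sprague-Dawley rats: 10, 30 or 75 mg/kg given orally once a day for 28 consecutive days as a yellow suspension. There were 4 groups of up to 30 rats each (15M/15F), including a control. Body weight, clinical observations and terminal findings were assessed.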"}, "Rattus norvegicus [3]": {"system": "Rattus norvegicus", "assay": "Toxicity in Sprague-Dawley rat assessed as effect on respiratory rate by measuring minute volume dose at 100 to 300 mg/kg administered as single dose via oral gavage", "assay_type": "organism-based", "settings": "in vivo", "summary_of_the_method": "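Respiratory safety study: conscious rats, 3 groups of 6 (3M/3F), given single oral-gavage doses of 100, 300 or 1000 mg/kg, with an untreated control group. Respiratory rate (breaths per minute), tidal volume and minute volume were recorded, and mortality was noted.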"}, "Canis familiaris [4]": {"system": "Canis familiaris", "assay": "Drug metabolism in Beagle dog assessed as tizoxanide level in plasma administered orally as gelatin capsule once daily for 28 days measured on day 1 and 29", "assay_type": "ADME, Canis lupus familiaris", "settings": "po, 672 h", "summary_of_the_method": "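Beagle dogs received the drug orally in a single gelatin capsule at 5, 15 or 25 mg/kg once daily for 28 consecutive days in a sub-acute toxicity study assessing systemic exposure.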"}, "Canis familiaris [5]": {"system": "Canis familiaris", "assay": "Toxicity in Beagle dog assessed as change in food consumption up to 25 mg/kg, po administered as gelatin capsule once daily for 28 days", "assay_type": "organism-based, Canis lupus familiaris", "settings": "in vivo, 672 h", "summary_of_the_method": "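Sub-acute study in Beagle dogs dosed orally by gelatin capsule at 5, 15 and 25 mg/kg once a day for 28 consecutive days.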"}, "Canis familiaris [6]": {"system": "Canis familiaris", "assay": "Toxicity in Beagle dog administered orally as gelatin capsule once daily for 28 days", "design": "species or system Canis lupus familiaris", "settings": "in vivo, po, 672 h", "summary_of_the_method": "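Sub-acute study in Beagle dogs: 5, 15 or 25 mg/kg/day given orally in a single gelatin capsule once a day for 28 consecutive days to assess systemic exposure and toxicity, with NOAEL determination.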"}}, "data": [{"smiles": "CC(C)(C)[C@H](N)C(=O)Oc1ccccc1C(=O)Nc1ncc([N+](=O)[O-])s1.Cl", "values": [{"measurement": "Activity", "setting": "Rattus norvegicus [1]", "result": "Toxic"}, {"measurement": "Activity", "setting": "Rattus norvegicus [2]", "result": "Non-Toxic"}, {"measurement": "Activity", "setting": "Rattus norvegicus [3]", "result": "Non-Toxic"}, {"measurement": "Drug metabolism", "setting": "Canis familiaris [4]", "result": "Dose-dependent effect"}, {"measurement": "Activity", "setting": "Canis familiaris [5]", "result": "Non-Toxic"}, {"measurement": "NOAEL", "setting": "Canis familiaris [6]", "result": 25, "unit": "mg/kg/day"}]}]}
